Data published in ChEMBL document CHEMBL3124806, “Imidazopyridine-fused [1,3]-diazepinones: synthesis and antiproliferative activity” (Eur J Med Chem, 2014).

Tests used:
Ovis aries = species: Ovis aries; experiment: Inhibition of sheep brain tubulin polymerization at 100 uM after 40 mins by DAPI staining-based fluorescence assay
Outline: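 Microtubular protein was purified from sheep brain by two assembly/disassembly cycles (37 °C/0 °C) in MES buffer (100 mM MES pH 6.6, 1 mM EGTA, 0.5 mM MgCl₂). Compound in DMSO was added to 10 µM tubulin with 10 µM DAPI and incubated 40 min at RT. GTP (1 mM) was then added, and assembly was followed by DAPI fluorescence at 37 °C.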

MDA-MB-468 = experiment: Cytotoxicity against human MDA-MB-468 cells assessed as cell growth at 10 uM after 48 hrs by SRB assay relative to untreated control; type: functional; settings: MDA-MB-468, 48 h, read-out: Activity
Outline: (§1)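 NCI-60 one-dose screen: each agent added at 10 µM, cultures incubated 48 h. Endpoint by sulforhodamine B protein-binding dye read spectrophotometrically; growth expressed as percent of untreated control cells.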

T47D = experiment: Cytotoxicity against human T47D cells assessed as cell growth at 10 uM after 48 hrs by SRB assay relative to untreated control; type: functional; settings: read-out: Activity
Outline: (§2)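 NCI-60 single-dose screen. Compounds were added to the cultures at 10 μM and incubated for 48 h. The end point was sulforhodamine B protein staining read spectrophotometrically. Growth is reported as percent of untreated control cells.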

BT-549 = experiment: Cytotoxicity against human BT549 cells assessed as cell growth at 10 uM after 48 hrs by SRB assay relative to untreated control; type: functional; settings: BT-549, 48 h, read-out: Activity
Outline: (§3)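 NCI-60 panel screen at a single concentration of 10 μM with 48 h incubation. Cell density measured by sulforhodamine B protein-binding dye and read spectrophotometrically. Growth expressed as percent of untreated control cells.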

[1] = Cytotoxicity against human Hs578T cells assessed as cell growth at 10 uM after 48 hrs by SRB assay relative to untreated control; type: functional; settings: Hs-578T, read-out: Activity; outline: as §3
MCF7 = experiment: Cytotoxicity against human MCF7 cells assessed as cell growth at 10 uM after 48 hrs by SRB assay relative to untreated control; type: functional; settings: MCF7, 48 h, read-out: Activity; outline: as §3
SN12C = experiment: Cytotoxicity against human SN12C cells assessed as cell growth at 10 uM after 48 hrs by SRB assay relative to untreated control; type: functional; settings: read-out: Activity; outline: as §2
ACHN = experiment: Cytotoxicity against human ACHN cells assessed as cell growth at 10 uM after 48 hrs by SRB assay relative to untreated control; type: functional; settings: read-out: Activity; outline: as §3
786-0 = experiment: Cytotoxicity against human […] cells assessed as cell growth at 10 uM after 48 hrs by SRB assay relative to untreated control; type: functional; settings: 786-0, 48 h, read-out: Activity; outline: as §3
SK-OV-3 = experiment: Cytotoxicity against human SKOV3 cells assessed as cell growth at 10 uM after 48 hrs by SRB assay relative to untreated control; type: functional; settings: SK-OV-3, 48 h, read-out: Activity; outline: as §2
[2] = Cytotoxicity against human NCI-ADR-RES cells assessed as cell growth at 10 uM after 48 hrs by SRB assay relative to untreated control; type: functional; settings: read-out: Activity; outline: as §1
[3] = Cytotoxicity against human OVCAR5 cells assessed as cell growth at 10 uM after 48 hrs by SRB assay relative to untreated control; type: functional; settings: OVCAR-5, 48 h, read-out: Activity; outline: as §1
UACC-62 = experiment: Cytotoxicity against human UACC62 cells assessed as cell growth at 10 uM after 48 hrs by SRB assay relative to untreated control; type: functional; settings: UACC-62, 48 h, read-out: Activity; outline: as §2
SK-MEL-5 = experiment: Cytotoxicity against human SK-MEL-5 cells assessed as cell growth at 10 uM after 48 hrs by SRB assay relative to untreated control; type: functional; settings: SK-MEL-5, 48 h, read-out: Activity; outline: as §2
SK-MEL-2 = experiment: Cytotoxicity against human SK-MEL-2 cells assessed as cell growth at 10 uM after 48 hrs by SRB assay relative to untreated control; type: functional; settings: SK-MEL-2, 48 h, read-out: Activity; outline: as §1
M14 = experiment: Cytotoxicity against human M14 cells assessed as cell growth at 10 uM after 48 hrs by SRB assay relative to untreated control; type: functional; settings: M14, 48 h, read-out: Activity; outline: as §3
Malme-3M = experiment: Cytotoxicity against human MALME-3M cells assessed as cell growth at 10 uM after 48 hrs by SRB assay relative to untreated control; type: functional; settings: read-out: Activity; outline: as §3
U-251 = experiment: Cytotoxicity against human U251 cells assessed as cell growth at 10 uM after 48 hrs by SRB assay relative to untreated control; type: functional; settings: U-251, 48 h, read-out: Activity; outline: as §2
SNB-19 = experiment: Cytotoxicity against human SNB19 cells assessed as cell growth at 10 uM after 48 hrs by SRB assay relative to untreated control; type: functional; settings: SNB-19, 48 h, read-out: Activity; outline: as §2
SF-539 = experiment: Cytotoxicity against human SF539 cells assessed as cell growth at 10 uM after 48 hrs by SRB assay relative to untreated control; type: functional; settings: SF-539, 48 h, read-out: Activity; outline: as §1
HT-29 = experiment: Cytotoxicity against human HT-29 cells assessed as cell growth at 10 uM after 48 hrs by SRB assay relative to untreated control; type: functional; settings: HT-29, 48 h, read-out: Activity; outline: as §3
HCT-15 = experiment: Cytotoxicity against human HCT15 cells assessed as cell growth at 10 uM after 48 hrs by SRB assay relative to untreated control; type: functional; settings: HCT-15, 48 h, read-out: Activity; outline: as §3
NCI-H522 = experiment: Cytotoxicity against human NCI-H522 cells assessed as cell growth at 10 uM after 48 hrs by SRB assay relative to untreated control; type: functional; settings: NCI-H522, 48 h, read-out: Activity; outline: as §1
NCI-H322M = experiment: Cytotoxicity against human NCI-H322M cells assessed as cell growth at 10 uM after 48 hrs by SRB assay relative to untreated control; type: functional; settings: read-out: Activity; outline: as §1
NCI-H23 = experiment: Cytotoxicity against human NCI-H23 cells assessed as cell growth at 10 uM after 48 hrs by SRB assay relative to untreated control; type: functional; settings: NCI-H23, 48 h, read-out: Activity; outline: as §1
A549 = experiment: Cytotoxicity against human A549 cells assessed as cell growth at 10 uM after 48 hrs by SRB assay relative to untreated control; type: functional; settings: A549, 48 h, read-out: Activity; outline: as §3
MOLT-4 = experiment: Cytotoxicity against human MOLT4 cells assessed as cell growth at 10 uM after 48 hrs by SRB assay relative to untreated control; type: functional; settings: MOLT-4, 48 h, read-out: Activity; outline: as §1
HL-60(TB) = experiment: Cytotoxicity against human HL-60(TB) cells assessed as cell growth at 10 uM after 48 hrs by SRB assay relative to untreated control; type: functional; settings: HL-60, 48 h, read-out: Activity
Outline: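 NCI-60 human tumour cell line panel; a single 10 µM concentration was added to the cultures and incubated 48 h. Endpoint was sulforhodamine B protein-binding dye read spectrophotometrically, with growth reported as percent of untreated control cells.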

CCRF-CEM = experiment: Cytotoxicity against human CCRF-CEM cells assessed as cell growth at 10 uM after 48 hrs by SRB assay relative to untreated control; type: functional; settings: read-out: Activity; outline: as §3

Row | Structure (SMILES) | growth at 10 µM (MDA-MB-468) | growth at 10 µM (T47D) | growth at 10 µM (BT-549) | growth at 10 µM [1] | growth at 10 µM (MCF7) | growth at 10 µM (SN12C) | growth at 10 µM (ACHN) | growth at 10 µM (786-0) | growth at 10 µM (SK-OV-3) | growth at 10 µM [2] | growth at 10 µM [3] | growth at 10 µM (UACC-62) | growth at 10 µM (SK-MEL-5) | growth at 10 µM (SK-MEL-2) | growth at 10 µM (M14) | growth at 10 µM (Malme-3M) | growth at 10 µM (U-251) | growth at 10 µM (SNB-19) | growth at 10 µM (SF-539) | growth at 10 µM (HT-29) | further results
1 | C[C@H]1NC(c2ccc(Br)cc2)=Nc2nc3ccccn3c2C1=O | 102% | 85% | 75.5% | 86.5% | 65.1% | 94.6% | 94% | 89.1% | 97.8% | 95.7% | 98.2% | 84% | 94.2% | 81.8% | 99.2% | 101% | 101% | 92.5% | 95.5% | 104% | inhibition (Ovis aries): 26%; growth at 10 µM (HCT-15): 97.1%; growth at 10 µM (NCI-H522): 79.2%; growth at 10 µM (NCI-H322M): 86.1%; growth at 10 µM (NCI-H23): 90.7%; growth at 10 µM (A549): 99.6%; growth at 10 µM (MOLT-4): 79.7%; growth at 10 µM (HL-60(TB)): 91.1%; growth at 10 µM (CCRF-CEM): 96.9%
2 | C[C@@H]1NC(c2ccc(Br)cc2)=Nc2nc3ccccn3c2C1=O | -0.5% | 67.2% | 49.3% | 71.3% | 20.9% | 91.8% | 69.2% | 83.1% | 72% | 39.4% | 82.4% | 49.2% | 31.9% | 47.4% | 31.8% | 51.8% | 54% | 82.6% | 74.7% | 17.5% | inhibition (Ovis aries): 8%; growth at 10 µM (HCT-15): 30.8%; growth at 10 µM (NCI-H522): 34.8%; growth at 10 µM (NCI-H322M): 74%; growth at 10 µM (NCI-H23): 53.7%; growth at 10 µM (A549): 54.7%; growth at 10 µM (MOLT-4): 57.5%; growth at 10 µM (CCRF-CEM): 79.4%
3 | Cc1ccccc1C1=Nc2nc3ccccn3c2C(=O)[C@H](Cc2ccccc2)N1 | 104% | 104% | 96.9% | 102% | 84.9% | 107% | 94.5% | 101% | 111% | 95.4% | 101% | 103% | 103% | 115% | 102% | 109% | 100% | 109% | 99.4% | 115% | growth at 10 µM (HCT-15): 100%; growth at 10 µM (NCI-H522): 121%; growth at 10 µM (NCI-H322M): 106%; growth at 10 µM (NCI-H23): 95.3%; growth at 10 µM (A549): 91.7%; growth at 10 µM (MOLT-4): 111%; growth at 10 µM (HL-60(TB)): 125%; growth at 10 µM (CCRF-CEM): 105%
4 | O=C1c2c(nc3ccccn23)N=C(c2ccccc2)N2CCC[C@@H]12 | 101% | 93.6% | 99.1% | 96.7% | 93% | 99.6% | 97.9% | 97.9% | 103% | 97.7% | 94.2% | 107% | 94.7% | 114% | 96.5% | 102% | 96.2% | 103% | 89.8% | 114% | growth at 10 µM (HCT-15): 93.8%; growth at 10 µM (NCI-H522): 127%; growth at 10 µM (NCI-H322M): 106%; growth at 10 µM (NCI-H23): 97.8%; growth at 10 µM (A549): 96.3%; growth at 10 µM (MOLT-4): 111%; growth at 10 µM (HL-60(TB)): 129%; growth at 10 µM (CCRF-CEM): 104%
